Measured values reported in ChEMBL document CHEMBL4270594, “Design, synthesis and pharmacological evaluation of new 3-(1H-benzimidazol-2-yl)quinolin-2(1H)-one derivatives as potential antitumor agents” (Eur J Med Chem, 2018).
Active and inactive are the calls of the source. The rule behind the calls is not given here.

How the values were obtained:
HepG2 [1] = test: Cell cycle arrest in human HepG2 cells transfected with p53 siRNA assessed as accumulation at S-phase after 48 hrs by propidium iodide staining based flow cytometry (reference value: 20.37 to 22.8%); type: functional
HepG2 [2] = test: Induction of apoptosis in human HepG2 cells transfected with p53 siRNA assessed as early apoptotic cells after 24 hrs by Annexin V-FITC/ propidium iodide staining based flow cytometry (reference value: 5.99 to 6.01%); type: functional
HepG2 [3] = test: Cytotoxicity against human HepG2 cells after 48 hrs by MTT assay; type: functional, cell-based; conditions: HepG2, 48 h
How it was run: (§1)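 MTT cytotoxicity assay run against HepG2 and BEL-7404 liver cancer, SK-OV-3 ovarian, NCI-H460 large-cell lung cancer and HL-7702 normal liver cells. 5-fluorouracil and cisplatin served as positive controls. IC50 is given as mean ± SD of three repeat experiments.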

SK-OV-3 = test: Cytotoxicity against human SKOV3 cells after 48 hrs by MTT assay; type: functional, cell-based; conditions: SK-OV-3, 48 h; how it was run: as §1
NCI-H460 [4] = test: Cytotoxicity against human NCI-H460 cells after 48 hrs by MTT assay; type: functional, cell-based; conditions: NCI-H460, 48 h; how it was run: as §1
BEL-7404 tumor cell line = test: Cytotoxicity against human Bel7404 cells after 48 hrs by MTT assay; type: functional, cell-based; conditions: BEL-7404, 48 h; how it was run: as §1
L02 = test: Cytotoxicity against human HL-7702 cells after 48 hrs by MTT assay; type: cell-based; conditions: L02, 48 h; how it was run: as §1
Mus musculus [5] = test: Toxicity in Kunming mouse assessed as change in body weight at 50 mg/kg/day, ip for 14 consecutive days measured daily during compound dosing; type: organism-based; conditions: in vivo
How it was run: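 Kunming mice dosed intraperitoneally at 50 mg/kg per day for 14 consecutive days, compound dissolved in 5% v/v DMSO/saline; body weight recorded daily as a systemic toxicity parameter against a control group; six mice per group.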

Mus musculus [6] = test: Toxicity in Kunming mouse assessed as signs of peritonitis or damage to heart at 50 mg/kg/day, ip for 14 consecutive days by microscopic method; type: organism-based; conditions: in vivo
How it was run: (§2)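 Kunming mice given 50 mg/kg/day ip in 5% v/v DMSO/saline for 14 days; kidney, heart and liver harvested, sectioned for pathology slices and examined microscopically for peritonitis or organ damage versus control mice.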

Mus musculus [7] = test: Toxicity in Kunming mouse assessed as signs of peritonitis or damage to liver at 50 mg/kg/day, ip for 14 consecutive days by microscopic method; type: organism-based; conditions: in vivo; how it was run: as §2
Mus musculus [8] = test: Toxicity in Kunming mouse assessed as signs of peritonitis or damage to kidney at 50 mg/kg/day, ip for 14 consecutive days by microscopic method; type: organism-based; conditions: in vivo; how it was run: as §2
NCI-H460 [9] = test: Antitumor activity against human NCI-H460 cells xenografted in Balb/c nude mouse assessed as relative tumor volume increment rate at 50 mg/kg, ip bid for 13 days measured on day 14 post last dose relative to control; type: functional
How it was run: (§3)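 SPF BALB/c nude mice carrying NCI-H460 xenografts were randomly grouped and given 25 or 50 mg/kg. Vehicle (5% DMSO in saline, v/v) and cisplatin 2 mg/kg were the controls, n = 6 per group. Tumour volume was followed to give the relative tumour increment rate (T/C, %). Tumours were harvested and weighed on day 14 to give the weight inhibitory rate.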

NCI-H460 [10] = test: Antitumor activity against human NCI-H460 cells xenografted in Balb/c nude mouse assessed as relative tumor volume increment rate at 25 mg/kg, ip bid for 13 days measured on day 14 post last dose relative to control; type: functional; how it was run: as §3
NCI-H460 [11] = test: Antitumor activity against human NCI-H460 cells xenografted in Balb/c nude mouse assessed as tumor growth inhibition at 25 mg/kg, ip bid for 13 days measured on day 14 post last dose relative to control; type: functional; conditions: read-out: TGI; how it was run: as §3
NCI-H460 [12] = test: Antitumor activity against human NCI-H460 cells xenografted in Balb/c nude mouse assessed as tumor growth inhibition at 50 mg/kg, ip bid for 13 days measured on day 14 post last dose relative to control; type: functional; conditions: read-out: TGI; how it was run: as §3
Mus musculus [13] = test: Toxicity in Balb/c nude mouse xenografted with human NCI-H460 cells assessed as change in body weight at 25 to 50 mg/kg, ip bid for 13 days; type: organism-based; conditions: in vivo, 312 h
How it was run: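 SPF BALB/c nude mice bearing NCI-H460 xenografts, randomized and given 25 or 50 mg/kg in 5% DMSO/saline vehicle, with cisplatin 2 mg/kg as positive control; body weight tracked over the 13-day treatment; n = 6.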

NCI-H460 [14] = test: Antitumor activity against human NCI-H460 cells xenografted in Balb/c nude mouse assessed as induction of necrosis at 25 to 50 mg/kg, ip bid for 13 days measured on day 14 post last dose by hematoxylin and eosin staining based microscopic method; type: functional, organism-based
Mus musculus [15] = test: Downregulation of Bcl2 protein expression in tumor tissues of Balb/c nude mouse xenografted with human NCI-H460 cells at 25 to 50 mg/kg, ip bid for 13 days measured on day 14 by Western blot analysis; type: functional, organism-based
Mus musculus [16] = test: Upregulation of cytochrome-c expression in tumor tissues of Balb/c nude mouse xenografted with human NCI-H460 cells at 25 to 50 mg/kg, ip bid for 13 days measured on day 14 by Western blot analysis; type: functional, organism-based
How it was run: (§4)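 Tumors from NCI-H460 xenografted BALB/c nude mice (25 or 50 mg/kg, vehicle 5% DMSO in saline) collected at day 14; protein levels in tumor tissue determined by western blot versus vehicle control.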

Mus musculus [17] = test: Effect on caspase-3 protein expression in tumor tissues of Balb/c nude mouse xenografted with human NCI-H460 cells at 25 to 50 mg/kg, ip bid for 13 days measured on day 14 by Western blot analysis; type: functional, organism-based
Mus musculus [18] = test: Upregulation of caspase-9 protein expression in tumor tissues of Balb/c nude mouse xenografted with human NCI-H460 cells at 25 to 50 mg/kg, ip bid for 13 days measured on day 14 by Western blot analysis; type: functional, organism-based; how it was run: as §4
HepG2 [19] = test: Cell cycle arrest in human HepG2 cells transfected with p53 siRNA assessed as accumulation at G1-phase after 48 hrs by propidium iodide staining based flow cytometry (reference value: 55.48 to 56.24%); type: functional
HepG2 [20] = test: Cell cycle arrest in human HepG2 cells transfected with p53 siRNA assessed as accumulation at G2-phase after 48 hrs by propidium iodide staining based flow cytometry (reference value: 21.72 to 23.39%); type: functional
HepG2 [21] = test: Induction of apoptosis in human HepG2 cells transfected with p53 siRNA assessed as live cells after 24 hrs by Annexin V-FITC/ propidium iodide staining based flow cytometry (reference value: 69.9 to 70.3%); type: functional
HepG2 [22] = test: Induction of apoptosis in human HepG2 cells transfected with p53 siRNA assessed as late apoptotic cells after 24 hrs by Annexin V-FITC/ propidium iodide staining based flow cytometry (reference value: 7.99 to 8.6%); type: functional
HepG2 [23] = test: Induction of apoptosis in human HepG2 cells transfected with p53 siRNA assessed as necrotic apoptotic cells after 24 hrs by Annexin V-FITC/ propidium iodide staining based flow cytometry (reference value: 15.6 to 15.7%); type: functional
HepG2 [24] = test: Downregulation of CDC25C protein expression in human HepG2 cells at 6 to 10 uM after 12 hrs by Western blot analysis; type: functional, cell-based
HepG2 [25] = test: Induction of apoptosis in human HepG2 cells assessed as late apoptotic cells at 6 uM after 24 hrs by Annexin V-FITC/ propidium iodide staining based flow cytometry (reference value: 1.91%); type: functional

Structure (SMILES) | Activity (HepG2 [1]) [%] | Activity (HepG2 [2]) [%] | IC50 (HepG2 [3]) [µM] | IC50 (SK-OV-3) [µM] | IC50 (NCI-H460 [4]) [µM] | IC50 (BEL-7404 tumor cell line) [µM] | IC50 (L02) [µM] | Activity (Mus musculus [5]) | Activity (Mus musculus [6]) | Activity (Mus musculus [7]) | Activity (Mus musculus [8]) | T/C (NCI-H460 [9]) [%] | T/C (NCI-H460 [10]) [%] | inhibition in vivo at 25 mg/kg (NCI-H460 [11]) [%] | inhibition in vivo at 50 mg/kg (NCI-H460 [12]) [%] | Activity (Mus musculus [13]) | Activity (NCI-H460 [14]) | Activity (Mus musculus [15]) | Activity (Mus musculus [16]) | Activity (Mus musculus [17]) | also measured
O=c1[nH]c2cc3c(cc2cc1-c1nc2cc(Cl)ccc2[nH]1)OCO3 | 6.86 | 11.2 | 10.6 | 24.7 | 30.4 | 9.06 | > 100 | Non-Toxic | Non-Toxic | Non-Toxic | Non-Toxic | 38.1 | 48.8 | 46.2 | 55.1 | Non-Toxic | Active | Active | Active | inactive | Activity (Mus musculus [18]): Active; Activity (HepG2 [19]): 74.18%; Activity (HepG2 [20]): 18.96%; Activity (HepG2 [21]): 74.6%; Activity (HepG2 [22]): 7.96%; Activity (HepG2 [23]): 6.29%
O=c1[nH]c2ccccc2cc1-c1nc2cc(Cl)ccc2[nH]1 | 20.84 | 11.5 | 8.45 | 10.5 | 14.7 | 16.5 | > 100 | Non-Toxic | Non-Toxic | Non-Toxic | Non-Toxic | 30.7 | 40.6 | 51.9 | 66.9 | Non-Toxic | Active | Active | Active | inactive | Activity (HepG2 [24]): Active; Activity (HepG2 [25]): 10.4%; Activity (Mus musculus [18]): Active; Activity (HepG2 [19]): 46.86%; Activity (HepG2 [20]): 32.3%; Activity (HepG2 [21]): 74.8%; Activity (HepG2 [22]): 7.62%; Activity (HepG2 [23]): 6.08%
